Measured values published in ChEMBL document CHEMBL1153991, “Anthranilamide-based N,N-dialkylbenzamidines as potent and orally bioavailable factor Xa inhibitors: P4 SAR” (Bioorg Med Chem Lett, 2009).
Each block holds one compound with its values, some of them ahead of it.

How the values were obtained:
[1] = tested on: Plasma; assay: Anticoagulant activity in human plasma assessed as concentration required to double the thrombin generation time; type: functional
[2] = Oral bioavailability in rat; type: ADME, organism-based; conditions: in vivo
[3] = Volume of distribution in rat; type: ADME, organism-based; conditions: in vivo
[4] = biological target: Prothrombin (Homo sapiens, UniProt P00734); assay: Inhibition of thrombin
[5] = biological target: Tissue-type plasminogen activator (Homo sapiens, UniProt P00750); assay: Inhibition of tissue plasminogen activator
Chain of Tissue-type plasminogen activator (P00750 whole entry): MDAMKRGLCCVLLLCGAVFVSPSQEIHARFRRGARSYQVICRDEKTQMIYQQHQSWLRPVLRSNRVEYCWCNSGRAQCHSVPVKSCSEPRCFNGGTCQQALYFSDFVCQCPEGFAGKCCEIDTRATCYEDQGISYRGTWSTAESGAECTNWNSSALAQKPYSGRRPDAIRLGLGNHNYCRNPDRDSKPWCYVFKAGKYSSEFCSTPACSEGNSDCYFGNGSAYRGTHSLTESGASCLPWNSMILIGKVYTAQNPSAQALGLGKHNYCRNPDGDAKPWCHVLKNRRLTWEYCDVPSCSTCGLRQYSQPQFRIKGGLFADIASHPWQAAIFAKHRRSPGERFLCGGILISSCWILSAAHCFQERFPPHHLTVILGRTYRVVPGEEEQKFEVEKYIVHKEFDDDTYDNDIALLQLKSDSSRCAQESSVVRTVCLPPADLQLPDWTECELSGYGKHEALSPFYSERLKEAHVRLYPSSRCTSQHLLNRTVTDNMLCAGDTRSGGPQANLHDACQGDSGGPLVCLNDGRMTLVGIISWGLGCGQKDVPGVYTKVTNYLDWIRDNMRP

[6] = biological target: Coagulation factor X (Homo sapiens, UniProt P00742); assay: Inhibition of Factor 10a
Chain of Coagulation factor X (P00742 41-179 limits assumed): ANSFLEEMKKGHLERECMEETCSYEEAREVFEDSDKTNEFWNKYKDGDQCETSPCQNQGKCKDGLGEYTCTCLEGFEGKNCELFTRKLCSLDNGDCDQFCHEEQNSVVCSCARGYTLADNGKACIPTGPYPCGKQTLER
Chain of Coagulation factor X (P00742 235-488 limits assumed): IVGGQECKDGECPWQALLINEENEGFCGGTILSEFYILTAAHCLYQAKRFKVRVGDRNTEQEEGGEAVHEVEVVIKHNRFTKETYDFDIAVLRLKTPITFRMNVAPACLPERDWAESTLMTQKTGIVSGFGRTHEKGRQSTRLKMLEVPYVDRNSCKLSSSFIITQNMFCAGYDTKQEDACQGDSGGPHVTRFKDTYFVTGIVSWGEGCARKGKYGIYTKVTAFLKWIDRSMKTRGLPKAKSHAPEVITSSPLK

[7] = biological target: Vitamin K-dependent protein C (Homo sapiens) (UniProt P04070); assay: Inhibition of activated protein C
[8] = biological target: Plasminogen (Homo sapiens, UniProt P00747); assay: Inhibition of plasmin
Chain of Plasminogen (P00747 97-580 limits assumed): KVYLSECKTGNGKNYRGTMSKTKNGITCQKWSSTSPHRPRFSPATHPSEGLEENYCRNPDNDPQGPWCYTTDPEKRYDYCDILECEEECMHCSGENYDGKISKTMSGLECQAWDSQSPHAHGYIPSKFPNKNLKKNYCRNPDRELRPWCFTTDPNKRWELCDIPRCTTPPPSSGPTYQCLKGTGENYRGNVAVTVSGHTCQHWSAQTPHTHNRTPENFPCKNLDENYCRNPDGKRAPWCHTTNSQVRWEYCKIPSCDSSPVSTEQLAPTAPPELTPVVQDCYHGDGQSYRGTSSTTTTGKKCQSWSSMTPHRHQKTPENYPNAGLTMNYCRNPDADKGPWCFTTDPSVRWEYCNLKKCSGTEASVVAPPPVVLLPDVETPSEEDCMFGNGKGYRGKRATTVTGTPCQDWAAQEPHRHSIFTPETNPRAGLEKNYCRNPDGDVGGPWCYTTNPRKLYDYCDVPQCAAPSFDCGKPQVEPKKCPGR
Chain of Plasminogen (P00747 581-810 limits assumed): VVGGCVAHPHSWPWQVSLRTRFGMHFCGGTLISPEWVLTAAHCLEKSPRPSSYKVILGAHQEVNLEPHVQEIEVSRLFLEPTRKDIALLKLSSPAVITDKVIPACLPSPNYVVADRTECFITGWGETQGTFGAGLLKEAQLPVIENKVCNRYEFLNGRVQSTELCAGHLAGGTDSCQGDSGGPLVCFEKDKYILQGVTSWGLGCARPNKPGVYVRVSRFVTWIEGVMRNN

[9] = Inhibition of kallikrein
[10] = Inhibition of trypsin
[11] = Clearance in Sprague-Dawley rat at 0.4 mg/kg, iv and 6 mg/kg, po; type: ADME, organism-based; conditions: in vivo
Outline: (§1)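 Sprague–Dawley rats dosed 0.4 mg/kg IV and 6 mg/kg PO. Derived PK parameters: F (%), t1/2 (h), CL (mL/min/kg), Vd (L/kg).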

[12] = Half life in Beagle dog at 0.1 mg/kg, iv and 0.5 mg/kg, po; conditions: in vivo
[13] = Half life in Sprague-Dawley rat at 0.4 mg/kg, iv and 6 mg/kg, po; type: ADME, organism-based; conditions: in vivo; outline: as §1
[14] = Oral bioavailability in Sprague-Dawley rat at 6 mg/kg; type: ADME, organism-based; conditions: in vivo; outline: as §1
[15] = Oral bioavailability in Beagle dog at 0.5 mg/kg; type: ADME, organism-based, Canis lupus familiaris; conditions: in vivo
Outline: (§2)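 Beagle dogs dosed 0.1 mg/kg IV and 0.5 mg/kg PO. Derived PK parameters: F (%), t1/2 (h), CL (mL/min/kg), Vd (L/kg).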

[16] = Volume of distribution in Beagle dog at 0.1 mg/kg, iv and 0.5 mg/kg, po; type: ADME, organism-based, Canis lupus familiaris; conditions: in vivo; outline: as §2
[17] = Protein binding in human plasma; type: ADME, cell-free; conditions: read-out: PB (converted)
Outline: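 Plasma protein binding measured by ultrafiltration. Working solution added 1/100 to EDTA human plasma to a final 10 µM, incubated 37 °C for 30 min. Triplicate aliquots were centrifuged through filter devices for 25 min at 32 °C. Filtrate was mixed with acetonitrile containing internal standard and quantified by LC/MS/MS against standards prepared in ultrafiltered plasma.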

[18] = Clearance in Beagle dog at 0.1 mg/kg, iv and 0.5 mg/kg, po; type: ADME, organism-based, Canis lupus familiaris; conditions: in vivo; outline: as §2
[19] = Volume of distribution in Sprague-Dawley rat at 0.4 mg/kg, iv and 6 mg/kg, po; type: ADME, organism-based; conditions: in vivo; outline: as §1

SMILES: N=C1NCCN1Cc1ccc(C(=O)Nc2ccc(Cl)cc2C(=O)Nc2ccc(Cl)cn2)cc1
Activity [1]: 0.58 µM
bioavailability [2]: < 1%

SMILES: NS(=O)(=O)c1ccccc1-c1ccc(C(=O)Nc2ccccc2C(=O)Nc2ccc(Cl)cn2)cc1
Activity [1]: >5 µM
bioavailability [2]: 35%

SMILES: N=C1OCCN1Cc1ccc(C(=O)Nc2ccc(Cl)cc2C(=O)Nc2ccc(Cl)cn2)cc1
Vd [3]: 13.6 L/kg
Activity [1]: 0.56 µM

SMILES: CONC(=N)c1ccc(C(=O)Nc2ccccc2C(=O)Nc2ccc(Cl)cn2)cc1
IC50 [6]: 0.29 µM

SMILES: N=C(NN)c1ccc(C(=O)Nc2ccccc2C(=O)Nc2ccc(Cl)cn2)cc1
IC50 [6]: 0.025 µM

SMILES: CN(C)NC(=N)c1ccc(C(=O)Nc2ccccc2C(=O)Nc2ccc(Cl)cn2)cc1
IC50 [6]: 0.03 µM

SMILES: N=C(c1ccc(C(=O)Nc2ccccc2C(=O)Nc2ccc(Cl)cn2)cc1)N1CCS(=O)(=O)CC1
IC50 [6]: 0.256 µM

SMILES: CN1CCN(C(=N)c2ccc(C(=O)Nc3ccccc3C(=O)Nc3ccc(Cl)cn3)cc2)CC1
IC50 [6]: 0.714 µM

SMILES: CCN1CCN=C1c1ccc(C(=O)Nc2ccccc2C(=O)Nc2ccc(Cl)cn2)cc1
IC50 [6]: 0.064 µM

SMILES: O=C(Nc1ccccc1C(=O)Nc1ccc(Cl)cn1)c1ccc(C2=NCCCN2)cc1
IC50 [6]: 0.226 µM

SMILES: CN(C)C(=N)c1ccc(C(=O)Nc2ccccc2C(=O)Nc2ccc(Cl)cn2)cc1
clearance [11]: 16.8 mL/min/kg
half-life [12]: 3.5 h
half-life [13]: 4.3 h
bioavailability [15]: 69%
Vd [16]: 13.7 L/kg
Activity [1]: 0.54 µM
fraction unbound [17]: 0.27
clearance [18]: 45.7 mL/min/kg
Vd [19]: 6.3 L/kg

SMILES: CN1CCCN=C1c1ccc(C(=O)Nc2ccccc2C(=O)Nc2ccc(Cl)cn2)cc1
IC50 [6]: 0.078 µM

SMILES: CCNC(=N)c1ccc(C(=O)Nc2ccccc2C(=O)Nc2ccc(Cl)cn2)cc1
IC50 [6]: 0.093 µM

SMILES: N=C(c1ccc(C(=O)Nc2ccccc2C(=O)Nc2ccc(Cl)cn2)cc1)N1CCNCC1
IC50 [6]: 0.038 µM

SMILES: N=C(NO)c1ccc(C(=O)Nc2ccccc2C(=O)Nc2ccc(Cl)cn2)cc1
IC50 [6]: 0.035 µM

SMILES: O=C(Nc1ccccc1C(=O)Nc1ccc(Cl)cn1)c1ccc(C2=NCCN2)cc1
IC50 [6]: 0.316 µM

Continued by falling IC50 [6], values first:

IC50 [6]: 0.023 µM
SMILES: CNC(=N)c1ccc(C(=O)Nc2ccccc2C(=O)Nc2ccc(Cl)cn2)cc1

clearance [11]: 7.1 mL/min/kg
half-life [12]: 2.2 h
half-life [13]: > 6 h
bioavailability [14]: 22%
bioavailability [15]: 50%
Vd [16]: 9.2 L/kg
IC50 [6]: 0.02 µM
fraction unbound [17]: 0.18
clearance [18]: 49.6 mL/min/kg
Vd [19]: 3.7 L/kg
SMILES: CN1CCN=C1c1ccc(C(=O)Nc2ccccc2C(=O)Nc2ccc(Cl)cn2)cc1
Activity [1]: 1.1 µM

IC50 [6]: 0.012 µM
SMILES: N=C(c1ccc(C(=O)Nc2ccccc2C(=O)Nc2ccc(Cl)cn2)cc1)N1CCSCC1

IC50 [6]: 0.01 µM
SMILES: CCN(CC)C(=N)c1ccc(C(=O)Nc2ccccc2C(=O)Nc2ccc(Cl)cn2)cc1

IC50 [6]: 0.009 µM
SMILES: CCCN(C)C(=N)c1ccc(C(=O)Nc2ccccc2C(=O)Nc2ccc(Cl)cn2)cc1

IC50 [6]: 0.008 µM
SMILES: N=C(c1ccc(C(=O)Nc2ccccc2C(=O)Nc2ccc(Cl)cn2)cc1)N1CCCC1

IC50 [6]: 0.008 µM
SMILES: N=C(c1ccc(C(=O)Nc2ccccc2C(=O)Nc2ccc(Cl)cn2)cc1)N1CCC1

IC50 [6]: 0.007 µM
SMILES: N=C(c1ccc(C(=O)Nc2ccccc2C(=O)Nc2ccc(Cl)cn2)cc1)N1CCOCC1

IC50 [6]: 0.006 µM
SMILES: CCN(C)C(=N)c1ccc(C(=O)Nc2ccccc2C(=O)Nc2ccc(Cl)cn2)cc1

IC50 [4]: > 10 µM
IC50 [5]: > 10 µM
IC50 [6]: 0.004 µM
IC50 [7]: > 10 µM
IC50 [8]: > 10 µM
IC50 [9]: 4.9 µM
IC50 [10]: > 10 µM
bioavailability [2]: < 5%
SMILES: N=C(N)c1ccc(C(=O)Nc2ccccc2C(=O)Nc2ccc(Cl)cn2)cc1

clearance [11]: 32.2 mL/min/kg
half-life [13]: 6 h
bioavailability [14]: 18%
IC50 [6]: 0.003 µM
fraction unbound [17]: 0.11
Vd [19]: 16.7 L/kg
SMILES: N=C(c1ccc(C(=O)Nc2ccccc2C(=O)Nc2ccc(Cl)cn2)cc1)N1CCCCC1
Activity [1]: 0.36 µM
